The values that follow come from publication PMC7904387 (Nature chemical biology, 2020).

One test relates to advanced solid tumors. Particulars: cited from earlier work.
Test [1] deals with T1, UBE1 (Homo sapiens, UniProt P22314).
T1 sequence (P22314 1-1058): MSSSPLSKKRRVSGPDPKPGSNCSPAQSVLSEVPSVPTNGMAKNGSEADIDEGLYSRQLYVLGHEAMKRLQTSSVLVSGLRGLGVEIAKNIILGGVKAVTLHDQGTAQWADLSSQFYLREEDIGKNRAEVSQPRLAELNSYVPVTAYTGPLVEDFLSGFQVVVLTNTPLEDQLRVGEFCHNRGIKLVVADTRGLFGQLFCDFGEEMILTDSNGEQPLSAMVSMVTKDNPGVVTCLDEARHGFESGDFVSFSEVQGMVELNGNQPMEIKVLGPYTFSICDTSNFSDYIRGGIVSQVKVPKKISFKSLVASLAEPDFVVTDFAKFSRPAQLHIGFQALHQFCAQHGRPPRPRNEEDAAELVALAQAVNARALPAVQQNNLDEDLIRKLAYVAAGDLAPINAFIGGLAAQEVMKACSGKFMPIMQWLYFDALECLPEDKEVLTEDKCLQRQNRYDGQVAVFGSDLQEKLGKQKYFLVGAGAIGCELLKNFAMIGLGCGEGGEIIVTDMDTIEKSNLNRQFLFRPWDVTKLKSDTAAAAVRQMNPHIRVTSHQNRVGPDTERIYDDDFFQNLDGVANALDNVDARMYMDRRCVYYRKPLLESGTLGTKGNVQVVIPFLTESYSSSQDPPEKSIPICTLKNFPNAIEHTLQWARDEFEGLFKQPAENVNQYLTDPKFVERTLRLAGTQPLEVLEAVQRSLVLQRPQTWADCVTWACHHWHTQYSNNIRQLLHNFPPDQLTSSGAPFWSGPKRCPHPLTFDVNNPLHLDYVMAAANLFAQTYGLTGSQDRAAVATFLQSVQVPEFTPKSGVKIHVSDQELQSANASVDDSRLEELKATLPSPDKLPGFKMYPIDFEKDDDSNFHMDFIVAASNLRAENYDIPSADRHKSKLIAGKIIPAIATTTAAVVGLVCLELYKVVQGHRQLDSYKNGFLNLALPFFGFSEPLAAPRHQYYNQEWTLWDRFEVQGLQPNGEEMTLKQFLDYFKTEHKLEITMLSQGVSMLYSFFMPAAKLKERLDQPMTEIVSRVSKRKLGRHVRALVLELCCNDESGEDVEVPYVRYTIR
Put plainly: HXMS, deuterium exchange into peptide with and without UBE1. Particulars: incubation with UBE1, 10 sec labeling. Format: binding. The procedure, abridged: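 Labelling was by 18-fold dilution into D2O buffer (pD 8) for 10 sec, quenched with guanidinium chloride/formic acid (pH 2), then LC-MS. Uptake was not back-exchange corrected. Difference = with UBE1 minus peptide alone; ≥2 biological replicates.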

For test [2], the target named is T1, UBE1. Put plainly: Streptavidin capture. Particulars: UBE1 10 pmol, biotinylated peptide 5 nmol. The class given is binding. The procedure, abridged: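 Recombinant human UBE1 (10 pmol) was incubated with C-terminally biotinylated peptide (5 nmol) or 0.5% DMSO for 1.5 h at 4°C in 50 mM NaCl, 20 mM HEPES pH 7.4, 5 mM DTT. Streptavidin agarose was added for another 1.5 h at 4°C. Beads were washed three times in NP-40 buffer and heat-eluted (70°C, 10 min). Read-out was SDS-PAGE with silver stain.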

Non-standard residues stand in square brackets, D forms with d. Residues, ends and D or L forms follow the SMILES beside them. Nle = CCCC[C@H](N)C(=O)O

Take `NS(=O)(=O)OC[C@H]1C[C@@H](Nc2ccnc3cc(-c4cccc(SC(F)(F)F)c4)nn23)[C@H](O)[C@@H]1O` [TAK-243]: in the test with advanced solid tumors (11 patients of twenty evaluable), the “stable disease, patients” value is on record as 55%. Also, the “partial response, evaluable patients” value in the test with advanced solid tumors (one of twenty evaluable patients) was 5%.

For `CCCC[C@H](NC(C)=O)C(=O)N[C@@H](CO)C(=O)N[C@H](C(=O)N1CCC[C@H]1C(=O)N[C@@H](C)C(=O)N[C@@H](CCCNC(=N)N)C(=O)N[C@@H](CCCNC(=N)N)C(=O)N[C@@H](CCCNC(=N)N)C(=O)N[C@@H](CC(C)C)C(=O)N[C@@H](CCCC)C(=O)N[C@@H](CCCNC(=N)N)C(=O)N[C@@H](CC(=O)O)C(=O)N[C@@H](Cc1ccccc1)C(=O)N[C@@H](CCCCN)C(=O)N[C@@H](CCCNC(=N)N)C(=O)N[C@@H](CC(C)C)C(=O)N[C@@H](CCC(N)=O)C(N)=O)[C@@H](C)O` [UBE2A] (Ac-[Nle]STPARRRL[Nle]RDFKRLQ-NH2), the “effect of UBE1 on deuterium exchange of the peptide, in words” value on UBE1 [1] is given as “no meaningful effect”.

As for “BSTP8RRRLBRXFKRLQLys(biotin) (sidechain bridge or staple) [C-terminally biotinylated SAH-UBE2A]”, the “binding to recombinant UBE1 by streptavidin pull-down and silver stain, in words” value at UBE1 [2] is “directly and robustly binds”.
